Key:
[1] = target: JAK1/TYK2 (Homo sapiens, UniProt P23458+P29597); test: Inhibition of JAK1/TYK2 in human Kit225 T cells assessed as inhibition of STAT phosphorylation by luciferase reporter assay; format: cell-based
Method in brief: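 T-cells carrying a stably integrated STAT-dependent luciferase reporter were stimulated with IFNα or IL-23 to measure TYK2/JAK1-dependent signalling. Dose–response curves gave IC50.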

[2] = Metabolic stability in mouse liver microsomes assessed as compound remaining incubated for 10 mins; format: ADME, Microsome; details: read-out: Stability
Method in brief: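 Mouse liver microsomal stability, reported as percent of parent remaining after a 10 min incubation. Values are means of at least three experiments unless otherwise noted.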

[3] = target: Non-receptor tyrosine-protein kinase TYK2 (Homo sapiens, UniProt P29597); test: Inhibition of TYK2 in human whole blood assessed as decrease in IFNalpha-induced STAT5 phosphorylation preincubated for 1 hr followed by stimulation with IFN-alpha for 15 mins by fluorescence analysis; format: tissue-based
Method in brief: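 Human whole blood stimulated with IFNα; STAT5 phosphorylation was read in cells by staining and flow cytometry. IC50 from dose–response; mean of at least three experiments.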

[4] = target: Non-receptor tyrosine-protein kinase TYK2 (Mus musculus, UniProt Q9R117); test: Inhibition of TYK2 in mouse whole blood assessed as decrease in IFNalpha-induced STAT1 phosphorylation preincubated for 1 hr followed by stimulation with IFN-alpha for 15 mins by fluorescence analysis; format: tissue-based
Method in brief: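 Mouse whole blood stimulated with IFNα; STAT1 phosphorylation was measured by cellular staining and flow cytometry. Read as IC50.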

[5] = Permeability coefficient, Kp across apical to basolateral side in human Caco2 cells; format: ADME, cell-based; details: Caco-2, read-out: permeability
Method in brief: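 Caco-2 monolayer permeability measured in both directions, apical-to-basal and basal-to-apical, reported as Pc in nm/s. An efflux ratio was calculated from the two directions.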

Non-receptor tyrosine-protein kinase TYK2 (Homo sapiens, UniProt P29597), sequence (P29597 whole entry): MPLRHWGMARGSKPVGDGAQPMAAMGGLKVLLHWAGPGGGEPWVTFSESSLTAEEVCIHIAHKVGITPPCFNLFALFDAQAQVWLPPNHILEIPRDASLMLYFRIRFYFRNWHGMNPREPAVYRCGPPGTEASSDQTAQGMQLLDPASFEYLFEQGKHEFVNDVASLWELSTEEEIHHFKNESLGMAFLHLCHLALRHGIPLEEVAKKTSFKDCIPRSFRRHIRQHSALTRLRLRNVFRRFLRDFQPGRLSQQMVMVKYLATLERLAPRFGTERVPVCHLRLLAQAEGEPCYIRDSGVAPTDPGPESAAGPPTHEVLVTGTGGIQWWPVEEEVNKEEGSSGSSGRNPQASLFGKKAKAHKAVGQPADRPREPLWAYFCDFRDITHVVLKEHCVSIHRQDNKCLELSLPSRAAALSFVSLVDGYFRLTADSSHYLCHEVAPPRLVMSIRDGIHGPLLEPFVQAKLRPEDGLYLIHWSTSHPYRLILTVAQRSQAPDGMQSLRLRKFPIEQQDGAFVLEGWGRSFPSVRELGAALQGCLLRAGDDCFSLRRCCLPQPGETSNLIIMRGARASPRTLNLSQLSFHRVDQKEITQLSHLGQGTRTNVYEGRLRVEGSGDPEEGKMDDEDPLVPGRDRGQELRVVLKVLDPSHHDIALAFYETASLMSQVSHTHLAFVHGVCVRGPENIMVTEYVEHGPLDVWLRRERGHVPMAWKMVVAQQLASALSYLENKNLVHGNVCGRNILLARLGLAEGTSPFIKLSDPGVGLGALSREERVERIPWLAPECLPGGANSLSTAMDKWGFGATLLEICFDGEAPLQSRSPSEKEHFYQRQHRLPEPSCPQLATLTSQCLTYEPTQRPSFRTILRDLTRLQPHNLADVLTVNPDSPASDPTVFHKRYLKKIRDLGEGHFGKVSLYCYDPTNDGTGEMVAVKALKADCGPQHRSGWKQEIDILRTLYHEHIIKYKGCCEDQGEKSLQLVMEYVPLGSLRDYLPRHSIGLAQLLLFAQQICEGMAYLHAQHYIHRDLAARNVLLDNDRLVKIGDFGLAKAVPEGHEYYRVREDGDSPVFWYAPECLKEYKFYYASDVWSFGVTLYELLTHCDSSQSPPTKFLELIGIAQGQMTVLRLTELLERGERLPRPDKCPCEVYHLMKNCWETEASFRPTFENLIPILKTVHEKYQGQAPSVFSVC
JAK1/TYK2, sequence (P23458 whole entry): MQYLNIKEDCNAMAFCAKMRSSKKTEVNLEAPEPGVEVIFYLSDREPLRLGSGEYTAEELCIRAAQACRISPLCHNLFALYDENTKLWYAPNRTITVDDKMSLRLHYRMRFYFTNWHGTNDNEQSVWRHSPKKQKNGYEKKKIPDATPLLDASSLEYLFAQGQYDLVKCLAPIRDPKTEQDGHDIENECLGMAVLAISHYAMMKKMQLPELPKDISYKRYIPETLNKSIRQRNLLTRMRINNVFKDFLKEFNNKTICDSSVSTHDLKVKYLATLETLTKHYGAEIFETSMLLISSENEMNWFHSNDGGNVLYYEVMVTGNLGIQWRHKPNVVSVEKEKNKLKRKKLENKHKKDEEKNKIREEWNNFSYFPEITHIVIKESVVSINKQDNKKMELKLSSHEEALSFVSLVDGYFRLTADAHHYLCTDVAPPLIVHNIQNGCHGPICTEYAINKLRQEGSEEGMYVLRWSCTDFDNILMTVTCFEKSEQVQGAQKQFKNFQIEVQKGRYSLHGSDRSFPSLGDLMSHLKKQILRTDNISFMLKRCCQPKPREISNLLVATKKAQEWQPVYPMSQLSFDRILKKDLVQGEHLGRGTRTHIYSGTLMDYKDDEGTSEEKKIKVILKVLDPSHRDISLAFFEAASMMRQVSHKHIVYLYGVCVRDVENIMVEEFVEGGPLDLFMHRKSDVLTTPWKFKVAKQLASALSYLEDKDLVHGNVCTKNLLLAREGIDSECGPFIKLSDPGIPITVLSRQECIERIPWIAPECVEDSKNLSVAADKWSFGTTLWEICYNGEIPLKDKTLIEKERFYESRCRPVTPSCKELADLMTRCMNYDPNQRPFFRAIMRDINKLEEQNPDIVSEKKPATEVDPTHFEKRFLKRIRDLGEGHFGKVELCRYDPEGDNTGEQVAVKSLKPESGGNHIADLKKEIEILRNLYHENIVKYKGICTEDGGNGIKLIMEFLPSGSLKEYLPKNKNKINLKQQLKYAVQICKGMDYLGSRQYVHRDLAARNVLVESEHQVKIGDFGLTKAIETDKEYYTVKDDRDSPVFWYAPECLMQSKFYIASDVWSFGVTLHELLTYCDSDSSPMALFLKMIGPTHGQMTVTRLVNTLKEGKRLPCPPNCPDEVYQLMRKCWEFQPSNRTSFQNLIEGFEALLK
JAK1/TYK2, sequence (P29597 whole entry): as the sequence (P29597 whole entry) above
Non-receptor tyrosine-protein kinase TYK2 (Mus musculus, UniProt Q9R117), sequence (Q9R117 whole entry): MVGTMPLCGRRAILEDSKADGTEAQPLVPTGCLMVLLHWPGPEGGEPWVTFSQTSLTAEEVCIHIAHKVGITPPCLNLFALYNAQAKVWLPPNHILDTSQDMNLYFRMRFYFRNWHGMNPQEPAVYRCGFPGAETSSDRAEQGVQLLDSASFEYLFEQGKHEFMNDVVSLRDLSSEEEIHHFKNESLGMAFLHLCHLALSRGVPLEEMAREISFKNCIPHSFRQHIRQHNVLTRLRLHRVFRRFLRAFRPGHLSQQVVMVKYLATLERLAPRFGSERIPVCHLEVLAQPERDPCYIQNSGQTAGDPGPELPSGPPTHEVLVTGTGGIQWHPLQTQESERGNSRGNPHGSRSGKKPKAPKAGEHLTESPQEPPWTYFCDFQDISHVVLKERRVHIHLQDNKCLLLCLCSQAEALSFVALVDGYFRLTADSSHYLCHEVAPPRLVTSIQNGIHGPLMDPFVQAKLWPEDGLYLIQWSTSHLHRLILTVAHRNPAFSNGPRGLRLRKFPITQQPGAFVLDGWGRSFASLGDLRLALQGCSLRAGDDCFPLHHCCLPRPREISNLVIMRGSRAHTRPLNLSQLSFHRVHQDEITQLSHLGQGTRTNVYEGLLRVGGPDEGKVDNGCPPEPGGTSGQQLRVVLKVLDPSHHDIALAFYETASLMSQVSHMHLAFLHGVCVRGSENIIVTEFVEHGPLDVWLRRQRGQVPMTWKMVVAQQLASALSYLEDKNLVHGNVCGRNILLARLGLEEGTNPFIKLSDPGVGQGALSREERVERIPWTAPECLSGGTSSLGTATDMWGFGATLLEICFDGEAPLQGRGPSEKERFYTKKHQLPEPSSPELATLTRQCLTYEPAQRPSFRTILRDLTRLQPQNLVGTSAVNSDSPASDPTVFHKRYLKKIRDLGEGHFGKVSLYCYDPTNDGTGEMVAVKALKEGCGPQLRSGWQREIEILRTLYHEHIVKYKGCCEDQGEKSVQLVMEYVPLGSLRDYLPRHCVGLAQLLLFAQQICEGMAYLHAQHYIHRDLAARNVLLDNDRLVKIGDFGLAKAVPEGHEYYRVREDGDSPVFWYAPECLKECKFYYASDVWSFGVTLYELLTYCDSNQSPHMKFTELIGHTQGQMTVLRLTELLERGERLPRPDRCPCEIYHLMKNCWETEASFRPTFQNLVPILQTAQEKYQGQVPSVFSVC

| SMILES | IC50 [1] | remaining at 10 min [2] | IC50 [3] | IC50 [4] | Papp A→B [5] |
| --- | --- | --- | --- | --- | --- |
| CNC(=O)c1cnc(Nc2cc(C)c(F)cn2)cc1Nc1cccc(C(=O)NCC2CC2)c1OC | 64 nM |  | 870 nM |  |  |
| CNC(=O)c1cnc(Nc2ccc(F)cn2)cc1Nc1cccc(C#N)c1OC | 34 nM |  | 570 nM |  |  |
| CNC(=O)c1cnc(NC(=O)C2CC2)cc1Nc1cccc(-c2ncn(C)n2)c1OC | 14 nM | 93% | 16 nM | 330 nM | 2.3 ×10⁻⁶ cm/s |
| CNC(=O)c1cnc(Nc2cc(C)c(F)cn2)cc1Nc1cccc(C(=O)NCCN2CCOCC2)c1OC | 51 nM |  | 160 nM |  |  |
| CNC(=O)c1cnc(Nc2ccc(C#N)cn2)cc1Nc1cccc(-c2ncn(C)n2)c1OC | 6 nM | 85% | 15 nM | 260 nM | 1.8 ×10⁻⁶ cm/s |
| CNC(=O)c1cccc(Nc2cc(Nc3ccc(F)cn3)ncc2C(=O)NC)c1 | 7500 nM |  | > 10000 nM |  |  |
| CNC(=O)c1ccc(Nc2cc(Nc3ccc(F)cn3)ncc2C(=O)NC)c(OC)c1 | 490 nM |  | 520 nM |  | < 1.5 ×10⁻⁶ cm/s |
| CNC(=O)c1cnc(Nc2cc(C)c(F)cn2)cc1Nc1cccc(C(=O)NCCO)c1OC | 220 nM |  | 270 nM |  |  |
| CNC(=O)c1cnc(Nc2ccc(F)cn2)cc1Nc1ccc(C(N)=O)cc1OC | 930 nM |  | 390 nM |  |  |
| [2H]C([2H])([2H])NC(=O)c1nnc(NC(=O)C2CC2)cc1Nc1cccc(-c2ncn(C)n2)c1 |  |  | > 10000 nM |  |  |
| CCNC(=O)c1cccc(Nc2cc(Nc3cc(C)c(F)cn3)ncc2C(=O)NC)c1OC | 28 nM |  | 280 nM |  |  |
| CNC(=O)c1cnc(Nc2ccc(F)cn2)cc1Nc1cccc(C(=O)O)c1OC | > 10000 nM |  | > 10000 nM |  | < 1.5 ×10⁻⁶ cm/s |
| CNC(=O)c1cnc(Nc2ccc(F)cn2)cc1Nc1cccc(C(=O)NC)c1OC | 78 nM |  | 230 nM |  | 5 ×10⁻⁶ cm/s |
| CNC(=O)c1cnc(Nc2cc(C)c(F)cn2)cc1Nc1cccc(C(=O)NC)c1OC | 47 nM |  | 140 nM |  |  |
| CNC(=O)c1cnc(Nc2cc(C)c(F)cn2)cc1Nc1cccc(C(=O)NCc2ccccn2)c1OC | 22 nM |  | 180 nM |  |  |
| CNC(=O)c1cnc(Nc2ccc(F)cn2)cc1Nc1cccc(C(N)=O)c1OC | 63 nM |  | 120 nM |  |  |
| CNC(=O)c1cnc(Nc2cc(C)c(F)cn2)cc1Nc1cccc(C(=O)N(C)C)c1OC | 130 nM |  | 750 nM |  |  |

More lines, now with the values ahead:

| IC50 [1] | remaining at 10 min [2] | IC50 [3] | IC50 [4] | Papp A→B [5] | SMILES |
| --- | --- | --- | --- | --- | --- |
| 16 nM | 29% | 150 nM |  |  | CNC(=O)c1cnc(Nc2cc(C)c(F)cn2)cc1Nc1cccc(-c2nncn2C)c1OC |
| 12 nM | 70% | 100 nM | 570 nM |  | CNC(=O)c1cnc(Nc2cc(C)c(F)cn2)cc1Nc1cccc(-c2nnc(C)o2)c1OC |
| 7 nM | 63% | 40 nM | 320 nM |  | CNC(=O)c1cnc(Nc2cc(C)c(F)cn2)cc1Nc1cccc(-c2n[nH]c(C)n2)c1OC |
| 8 nM | 51% | 23 nM | 310 nM |  | CNC(=O)c1cnc(Nc2cc(C)c(F)cn2)cc1Nc1cccc(-c2nc[nH]n2)c1OC |
| 15 nM | 46% | 170 nM | 522 nM |  | CNC(=O)c1cnc(Nc2cc(C)c(F)cn2)cc1Nc1cccc(-c2nnco2)c1OC |
| 4 nM | 80% | 12 nM | 130 nM |  | CNC(=O)c1cnc(Nc2cc(C)c(F)cn2)cc1Nc1cccc(-c2ncn(C)n2)c1OC |
| 15 nM | 9% | 87 nM | 380 nM |  | CNC(=O)c1cnc(Nc2cc(C)c(F)cn2)cc1Nc1cccc(-c2ncnn2C)c1OC |
| 9 nM | 66% | 79 nM | 430 nM |  | CNC(=O)c1cnc(Nc2cc(C)c(F)cn2)cc1Nc1cccc(-c2ccn(C)n2)c1OC |
| 70 nM | 15% | 300 nM |  |  | CNC(=O)c1cnc(Nc2cc(C)c(F)cn2)cc1Nc1cccc(-c2ccnn2C)c1OC |

— ChEMBL document CHEMBL4376812 (J Med Chem, 2019)
